{"data": "Published values of several laboratories", "observed": "microbial growth"}
{"SMILES": "Cc1cc(O)cc(Nc2nnc(-c3n[nH]c4ccc(C)cc34)s2)c1", "organism": "Serratia marcescens", "strain": "ATCC8100", "MIC [mg/L]": 125}
{"SMILES": "CNC(C)C1CCC(N)C(OC2C(N)CC(N)C(OC3OCC(C)(O)C(NC)C3O)C2O)O1 (stereo not shown)", "organism": "Enterobacter cloacae", "technique": "broth dilution", "strain": "ATCC13047", "MIC [mg/L]": 4}
{"SMILES": "COc1ccc(N=Nc2c(N)nn3c(-c4ccc(C)cc4)cc(-c4ccc(OCc5ccccc5)cc4)nc23)cc1", "organism": "Enterobacter cloacae", "strain": "ATCC23355", "MIC [mg/L]": 31.3}
{"SMILES": "CN(C)[C@@H]1C(O)=C(C(N)=O)C(=O)[C@@]2(O)C(O)=C3C(=O)c4c(O)cccc4[C@@](C)(O)[C@H]3C[C@@H]12", "organism": "Enterobacter cloacae", "technique": "broth dilution", "strain": "ATCC13047", "MIC [mg/L]": 2}
{"SMILES": "CCCCCCC#Cc1cncc(-c2nnc(SCc3cc([N+](=O)[O-])cc([N+](=O)[O-])c3)n2CCOC2OC(CN)C(O)C2O)c1 (stereo not shown)", "organism": "Enterobacter cloacae", "technique": "broth dilution", "strain": "DSM30054", "MIC [mg/L]": 64}
{"SMILES": "C[C@@H](O)[C@H]1C(=O)N2C(C(=O)O)=C(SCCN=CN)C[C@H]12", "organism": "Enterobacter cloacae", "technique": "broth dilution", "strain": "ATCC13047", "MIC [mg/L]": 2}
{"SMILES": "CCCCCCC#Cc1cncc(-c2nnc(SCc3ccc([N+](=O)[O-])cc3)n2CCCN)c1", "organism": "Enterobacter cloacae", "technique": "broth dilution", "strain": "DSM30054", "MIC [mg/L]": "> 64"}
{"SMILES": "Cc1ccc2[nH]nc(-c3nnc(Nc4ccc(Cl)c(Br)c4)s3)c2c1", "organism": "Serratia marcescens", "strain": "ATCC8100", "MIC [mg/L]": 270}
{"SMILES": "Nc1nn2c(-c3ccco3)cc(-c3ccc(OCc4ccccc4)cc3)nc2c1N=Nc1ccc(F)cc1", "organism": "Enterobacter cloacae", "strain": "ATCC23355", "MIC [mg/L]": 15.6}
{"SMILES": "Cc1ccc2[nH]nc(-c3nnc(Nc4cc(Cl)cc(Br)c4)s3)c2c1", "organism": "Serratia marcescens", "strain": "ATCC8100", "MIC [mg/L]": 250}
{"SMILES": "CCCCCCC#Cc1cncc(-c2nnc(SCc3cc([N+](=O)[O-])cc([N+](=O)[O-])c3)n2C2CCNCC2)c1", "organism": "Enterobacter cloacae", "technique": "broth dilution", "strain": "DSM30054", "MIC [mg/L]": "> 64"}
{"SMILES": "Nc1nn2c(-c3ccc(Cl)cc3Cl)cc(-c3ccc(OCc4ccccc4)cc3)nc2c1N=Nc1ccc(F)cc1", "organism": "Enterobacter cloacae", "strain": "ATCC23355", "MIC [mg/L]": 15.6}
{"SMILES": "Cc1ccc2[nH]nc(-c3nnc(Nc4ccc(C)c(C)c4)s3)c2c1", "organism": "Serratia marcescens", "strain": "ATCC8100", "MIC [mg/L]": 123}
{"SMILES": "CC1(C)S[C@@H]2[C@H](NC(=O)[C@H](N)c3ccc(O)cc3)C(=O)N2[C@H]1C(=O)O", "organism": "Enterobacter cloacae", "technique": "broth dilution", "strain": "ATCC13047", "MIC [mg/L]": "> 64"}
{"SMILES": "Cc1ccc2[nH]nc(-c3nnc(Nc4ccc(Cl)c(Cl)c4)s3)c2c1", "organism": "Serratia marcescens", "strain": "ATCC8100", "MIC [mg/L]": 110}
{"SMILES": "Cc1ccc(N=Nc2c(N)nn3c(-c4ccco4)cc(-c4ccc(OCc5ccccc5)cc4)nc23)cc1", "organism": "Enterobacter cloacae", "strain": "ATCC23355", "MIC [mg/L]": 31.3}
